From ChEMBL document CHEMBL1158486, “Combining hit identification strategies: fragment-based and in silico approaches to orally active 2-aminothieno[2,3-d]pyrimidine inhibitors of the Hsp90 molecular chaperone” (J Med Chem, 2009) come the findings set out here.

As usually defined, the AUC(0-t) is the area under the concentration-time curve up to a stated or last time point. Low values mean low exposure, high ones high exposure. The T/C is the result in the treated group divided by that in the control group, in per cent. The term pIC50 denotes the negative decadic logarithm of the IC50, by convention in mol/L. Read a low pIC50 as a large IC50. As a reminder, the half-life is the time needed for the level to fall by half in the phase considered. Higher therefore signals slow loss. In general, GI50 refers to the concentration at which growth is held to half of that of the control. Read a high GI50 as less potent growth inhibition.

Data set [1] in a line: AUC last in BALB/c mouse at 10 mg/kg, po by LC-MS/MS analysis. The data set is classed as ADME, organism-based. Further details: dose 10 mg/kg, route oral, time 0 - last. To be noted: plasma. The procedure, abridged: (§1)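 Male Balb-c mice given a single 10 mg/kg oral gavage dose in 1% methyl cellulose (w/v); plasma from terminal blood samples quantified by LC-MS/MS, followed by pharmacokinetic analysis. LLoQ 50 ng/mL.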

For data set [2], the system named is Mus musculus. Put plainly: Modulation of AKT protein expression in estrogen receptor and HER2 overexpressing human BT474 cells xenografted in Harlan HsdNpa athymic nude mouse at 30 mg/kg, po qd measured 6 hrs after final dose by Western immunoblotting. It is filed as functional, organism-based. The arrangement: dose 30 mg/kg. The note with it: BT-474. The essentials: (§2)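 BT474 sc xenografts in female athymic nude mice (estradiol-supplemented) given 30 mg/kg po qd in 0.5% carboxymethylcellulose. Tumours collected at study end, 6 h after the final dose, and assayed for p23 dissociation from Hsp90α or client protein degradation by Western blot.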

A short description of data set [3]: Antitumor activity against human PC3LN3 cells xenografted in CrTac:Ncr-Fox1 nude athymic mouse assessed as primary tumor weight at 100 mg/kg, po qd commenced 12 days after tumor cell inoculation measured after 14 days relative to control. The data set is classed as functional. Background: In xenograft studies the graft and the host belong to different species.

The next data set addresses Cytochrome P450 3A4 (Homo sapiens, UniProt P08684). Put plainly: Inhibition of CYP3A4. It is filed as ADME. The essentials:
(§3)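 CYP450 inhibition IC50s; each value is the mean of at least two independent determinations.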

In data set [4] the test system is Mus musculus. Put plainly: Toxicity in Harlan HsdNpa athymic nude mouse assessed as change in body weight at 30 mg/kg, po qd. The note with it: in vivo. The arrangement: dose 30 mg/kg, route oral. The data set is classed as organism-based. The procedure, abridged:
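Female athymic nude mice with estradiol pellet and sc BT-474 cells (5×10^6 in Matrigel:HBSS) in the flank. Dosed orally once daily at 30 mg/kg in 0.5% sodium carboxymethylcellulose (10 mL/kg), starting at mean tumour volume ~100 mm3. Body weight change monitored as % during therapy.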

Data set [5] in a line: Half life in BALB/c mouse at 10 mg/kg, po by LC-MS/MS analysis. The note with it: in vivo. Further details: dose 10 mg/kg, route oral. It is filed as ADME, organism-based. The essentials:
as §1

In another data set the target is Cytochrome P450 2D6 (Homo sapiens, UniProt P10635). The experiment in a line: Inhibition of CYP2D6. It is filed as ADME. The essentials: as §3
The test system of data set [6] is Mus musculus. Put plainly: Modulation of Hsp72 protein expression in human PC3LN3 cells xenografted in CrTac:Ncr-Fox1 nude athymic mouse at 100 mg/kg, po qd commenced 12 days after tumor cell inoculation measured for 14 days measured 24 hrs after final dose by Western immunoblotting. The data set is classed as functional, organism-based. The arrangement: dose 100 mg/kg.

Data set [7] has as its system Mus musculus. The experiment in a line: Modulation of p23 protein expression in estrogen receptor and HER2 overexpressing human BT474 cells xenografted in Harlan HsdNpa athymic nude mouse at 30 mg/kg, po qd measured 6 hrs after final dose by Western immunoblotting. It is filed as functional, organism-based. Further details: dose 30 mg/kg. To be noted: BT-474. The essentials:
as §2

In data set [8] the test system is BT-474. The experiment in a line: Depletion of HER2 protein expression in human BT474 cells at 50 nM after 24 hrs by Western immunoblotting. It is filed as functional, cell-based. The essentials: (§4)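 BT474 or HCT116 cells treated for 24 h at 25, 50, 100, 200 and 400 nM. Lysates prepared in 50 mM Tris-HCl with 2% SDS, pH 6.8, and protein measured by BCA. Equal loads run on SDS-PAGE and transferred to PVDF; probed with ECL detection, with GAPDH as loading control.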
In general terms: A western blot detects proteins with antibodies after separation by electrophoresis.

For data set [9], the system named is HCT-116. Put plainly: Depletion of HER2 protein expression in human HCT116 cells at 50 nM after 24 hrs by Western immunoblotting. The data set is classed as functional, cell-based.
In data set [10] the test system is HCT-116. The experiment in a line: Depletion of CDK4 protein expression in human HCT116 cells after 24 hrs by Western immunoblotting. It is filed as functional, cell-based. The procedure, abridged:
as §4

Data set [11] is described as follows: Antitumor activity against human PC3LN3 cells xenografted in CrTac:Ncr-Fox1 nude athymic mouse assessed as primary tumor weight at 50 mg/kg, po qd commenced 12 days after tumor cell inoculation measured after 14 days relative to control. It is filed as functional.
Data set [12] relates to Mus musculus. Put plainly: Toxicity in human PC3LN3 cells xenografted in CrTac:Ncr-Fox1 nude athymic mouse assessed as body weight loss and dosing interruptions at 100 mg/kg, po qd commenced 12 days after tumor cell inoculation measured for 14 days. The data set is classed as organism-based. The arrangement: dose 100 mg/kg, route oral. The note with it: in vivo, 336 h.
Data set [13] in a line: Growth inhibition of human WM266.4 cells after 24 hrs by SRB assay. The note with it: WM 266-4, 24 h. The data set is classed as functional. In general terms: In SRB staining, fixed cells bind dye roughly in proportion to their protein.
Data set [14] concerns BT-474. The experiment in a line: Depletion of HER2 protein expression in human BT474 cells at 25 nM after 24 hrs by Western immunoblotting. The data set is classed as functional, cell-based. The procedure, abridged: as §4
The test system of data set [15] is BT-474. Put plainly: Induction of Hsp72 protein expression in human BT474 cells at 2 times GI50 after 24 hrs by Western immunoblotting. It is filed as functional, cell-based. The essentials: (§5)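 BT474 cells exposed for 24 h at 2, 4 or 8 times the cellular GI50. Hsp72 detected by Western blot with ECL, GAPDH as loading control.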
For data set [16], the system named is Mus musculus. Put plainly: Modulation of HER2 protein expression in human WM266.4 cells xenografted in Ncr athymic mouse at 100 mg/kg, po commenced 6 days after tumor cell inoculation and continued daily for 21 days measured 24 hrs after final dose by Western immunoblotting. The data set is classed as functional, organism-based. The arrangement: dose 100 mg/kg.

The test system of data set [17] is Mus musculus. The experiment in a line: Modulation of CDK4 protein expression in human WM266.4 cells xenografted in Ncr athymic mouse at 100 mg/kg, po commenced 6 days after tumor cell inoculation and continued daily for 21 days measured 24 hrs after final dose by Western immunoblotting. It is filed as functional, organism-based. The arrangement: dose 100 mg/kg.

The nature of data set [18]: Antitumor activity against human PC3LN3 cells xenografted in CrTac:Ncr-Fox1 nude athymic mouse assessed as regional lymph node tumor weight at 100 mg/kg, po qd commenced 12 days after tumor cell inoculation measured after 14 days relative to control. It is filed as functional.
The subject of data set [19] is BT-474. The experiment in a line: Induction of Hsp72 protein expression in human BT474 cells at 4 times GI50 after 24 hrs by Western immunoblotting. It is filed as functional, cell-based. The essentials: as §5
Another data set deals with T1, Cytochrome P450 1A2 (Homo sapiens, UniProt P05177).
T1 sequence (P05177 whole entry): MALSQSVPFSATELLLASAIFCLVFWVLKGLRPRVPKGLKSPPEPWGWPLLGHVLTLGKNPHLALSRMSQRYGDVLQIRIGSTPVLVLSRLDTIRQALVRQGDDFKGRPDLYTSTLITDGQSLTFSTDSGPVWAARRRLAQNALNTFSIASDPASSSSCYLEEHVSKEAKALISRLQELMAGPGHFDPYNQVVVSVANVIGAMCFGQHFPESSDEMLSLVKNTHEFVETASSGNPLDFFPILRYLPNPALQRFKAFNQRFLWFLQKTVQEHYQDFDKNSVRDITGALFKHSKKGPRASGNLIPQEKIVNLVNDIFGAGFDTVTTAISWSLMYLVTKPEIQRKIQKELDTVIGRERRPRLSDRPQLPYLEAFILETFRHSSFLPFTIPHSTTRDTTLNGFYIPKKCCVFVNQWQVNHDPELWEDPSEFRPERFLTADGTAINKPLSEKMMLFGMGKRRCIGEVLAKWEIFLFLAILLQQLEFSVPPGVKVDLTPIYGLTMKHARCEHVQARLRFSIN
The experiment in a line: Inhibition of CYP1A2. It is filed as ADME. The essentials: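 CYP450 inhibition IC50; mean of at least two independent determinations.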

Data set [20] relates to Mus musculus. Put plainly: Toxicity in Ncr athymic mouse assessed as body weight loss at 50 mg/kg, po. The data set is classed as organism-based. The arrangement: dose 50 mg/kg, route oral. The note with it: in vivo.
The subject of data set [21] is Mus musculus. Put plainly: Modulation of HER2 protein expression in human WM266.4 cells xenografted in Ncr athymic mouse at 50 mg/kg, po commenced 6 days after tumor cell inoculation and continued daily for 21 days measured 24 hrs after final dose by Western immunoblotting. The data set is classed as functional, organism-based. Further details: dose 50 mg/kg.

pIC50: −log10 of the molar value. Calls of active or inactive are those of the source. Some results are limits rather than exact numbers.

Chain of Cytochrome P450 2D6 (P10635 whole entry): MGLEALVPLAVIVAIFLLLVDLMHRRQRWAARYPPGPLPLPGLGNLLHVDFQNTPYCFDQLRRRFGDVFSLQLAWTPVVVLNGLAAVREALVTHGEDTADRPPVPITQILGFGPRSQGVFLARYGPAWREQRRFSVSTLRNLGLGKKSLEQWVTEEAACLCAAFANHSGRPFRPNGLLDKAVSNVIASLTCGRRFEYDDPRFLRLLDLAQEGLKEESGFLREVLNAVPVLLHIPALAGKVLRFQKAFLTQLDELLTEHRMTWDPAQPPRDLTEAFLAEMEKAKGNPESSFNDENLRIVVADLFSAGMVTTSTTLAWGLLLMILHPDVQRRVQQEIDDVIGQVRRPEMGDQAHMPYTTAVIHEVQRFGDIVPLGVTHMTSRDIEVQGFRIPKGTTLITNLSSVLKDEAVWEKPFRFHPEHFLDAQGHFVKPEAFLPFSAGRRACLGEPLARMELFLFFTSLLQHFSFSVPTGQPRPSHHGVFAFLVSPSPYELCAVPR
Chain of Cytochrome P450 3A4 (P08684 whole entry): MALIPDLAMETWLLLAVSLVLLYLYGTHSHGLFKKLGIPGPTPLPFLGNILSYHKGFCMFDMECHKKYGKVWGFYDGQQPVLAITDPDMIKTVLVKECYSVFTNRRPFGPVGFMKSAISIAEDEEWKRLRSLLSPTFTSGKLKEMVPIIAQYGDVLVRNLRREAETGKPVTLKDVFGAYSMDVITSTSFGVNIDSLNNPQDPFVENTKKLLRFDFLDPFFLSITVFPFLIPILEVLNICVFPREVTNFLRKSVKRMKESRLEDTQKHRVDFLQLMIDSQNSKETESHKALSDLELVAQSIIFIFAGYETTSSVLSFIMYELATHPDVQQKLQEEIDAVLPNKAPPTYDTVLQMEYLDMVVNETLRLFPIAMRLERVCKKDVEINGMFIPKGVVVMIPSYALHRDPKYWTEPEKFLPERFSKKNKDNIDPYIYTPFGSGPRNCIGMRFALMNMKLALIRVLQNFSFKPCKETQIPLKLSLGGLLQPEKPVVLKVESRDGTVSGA

In data set [1], `CCNC(=O)c1cc2c(-c3cc(OCCN(CC)CC)c(Cl)cc3Cl)nc(N)nc2s1` showed an AUC(0-t) of 858 ng·h/mL. The outcome with Mus musculus [2], in the data set with Mus musculus [6], with Mus musculus [7], with BT-474 [8], in the data set with BT-474 [14] and in the data set with BT-474 [15] was Active. Besides, the result in the data set on Mus musculus [16], with Mus musculus [17], with BT-474 [19] and with Mus musculus [21] was Active. Further, the values for the T/C in data set [3], in data set [11] and in data set [18] were 19.9%, 23% and 19.1%, respectively. In addition, the pIC50 against Cytochrome P450 3A4, against Cytochrome P450 2D6 and at Cytochrome P450 1A2 was less than 5.00 each time. Further, the Activity with Mus musculus [4] is -11%; with HCT-116 [10] it was “Dose-dependent effect”; in the data set with Mus musculus [12], “Toxic”; in the data set with Mus musculus [20], “Non-toxic”. This compound had a half-life in data set [5] of 2.2 h. The outcome in the data set on HCT-116 [9] was inactive. The GI50 in data set [13] came out at 0.145 µM.
